Series [1] in a line: Inhibition of Trichomonas vaginalis G3 AE1 expressed in Pichia pastoris after 20 mins. The essentials: (§1)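 Recombinant AE zymogens expressed in Pichia pastoris; SmAE and TvAE1 autoactivated in 0.5 M sodium acetate, 4 mM DTT, pH 4.5, 37 °C, 3 h to overnight; IrAE used without activation. Buffer 0.1 M citrate phosphate, 4 mM DTT, pH 6.8 (SmAE, TvAE1) or pH 5.5 (IrAE). Inhibitor 2.0–0.0002 µM final, 20 min preincubation at room temperature; 10 µM final Cbz-Ala-Ala-Asn-AMC, 20 min; IC50 from RFU/min vs concentration.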

The nature of series [2]: Inhibition of Ixodes ricinus AE expressed in Pichia pastoris after 20 mins. An outline of the steps:
as §1

A further series concerns the target T1, Caspase-3 (Homo sapiens) (UniProt P42574).
T1 sequence (whole entry): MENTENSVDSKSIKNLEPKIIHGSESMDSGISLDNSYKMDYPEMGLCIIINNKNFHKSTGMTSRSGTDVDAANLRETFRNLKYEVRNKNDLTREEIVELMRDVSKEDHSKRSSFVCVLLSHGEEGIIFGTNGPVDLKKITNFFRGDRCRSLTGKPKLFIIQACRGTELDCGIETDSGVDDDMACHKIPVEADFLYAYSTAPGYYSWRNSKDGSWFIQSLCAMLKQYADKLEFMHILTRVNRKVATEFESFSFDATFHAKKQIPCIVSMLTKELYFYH
Nature of the series: Inhibition of caspase 3 assessed as ratio of pseudo-first-order inhibition rate constant to inhibitor concentration. An outline of the steps: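 Caspase-3 (1 nM final) preactivated 10 min at 37 °C in 40 mM Pipes, 200 mM NaCl, 0.2% CHAPS, 20% sucrose mixed 1:1 with 20 mM DTT, pH 7.2; enzyme added to inhibitor plus Ac-Asp-Glu-Val-Asp-AMC; progress curves 20 min at 37 °C (ex 360, em 465 nm); duplicates; rates corrected for substrate (KM 9.7 µM).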

Series [3] concerns the target T2, Calpain-1 catalytic subunit (Homo sapiens) (UniProt P07384).
T2 sequence (whole entry): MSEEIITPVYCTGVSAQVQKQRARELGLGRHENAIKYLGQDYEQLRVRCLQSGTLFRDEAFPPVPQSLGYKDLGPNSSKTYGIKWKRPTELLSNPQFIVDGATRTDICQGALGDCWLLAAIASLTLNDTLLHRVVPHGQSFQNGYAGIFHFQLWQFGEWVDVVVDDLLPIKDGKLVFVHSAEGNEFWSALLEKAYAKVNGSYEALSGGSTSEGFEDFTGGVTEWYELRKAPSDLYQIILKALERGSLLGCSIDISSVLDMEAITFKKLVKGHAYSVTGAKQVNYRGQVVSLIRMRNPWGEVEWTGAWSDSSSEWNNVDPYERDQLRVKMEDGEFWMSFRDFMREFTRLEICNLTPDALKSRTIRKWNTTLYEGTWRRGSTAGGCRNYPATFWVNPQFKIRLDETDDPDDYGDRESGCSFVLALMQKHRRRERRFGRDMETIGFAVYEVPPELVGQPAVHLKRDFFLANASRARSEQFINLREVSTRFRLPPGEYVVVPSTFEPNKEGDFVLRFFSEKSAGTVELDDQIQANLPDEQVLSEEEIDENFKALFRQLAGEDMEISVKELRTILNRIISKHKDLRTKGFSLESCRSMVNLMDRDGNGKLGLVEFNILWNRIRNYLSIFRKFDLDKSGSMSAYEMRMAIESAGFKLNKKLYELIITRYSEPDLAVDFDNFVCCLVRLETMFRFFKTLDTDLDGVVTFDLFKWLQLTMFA
Nature of the series: Inhibition of calpain 1 assessed as ratio of pseudo-first-order inhibition rate constant to inhibitor concentration.

Series [4] in a line: Stability assessed as half life in citrate phosphate buffer at pH 5.8 in presence of dithiothreitol. As to conditions: citrate phosphate buffer with dithiothreitol. In kind it is physicochemical.
For another series, the system named is Schistosoma mansoni. Nature of the series: Inhibition of Schistosoma mansoni AE assessed as ratio of pseudo-first-order inhibition rate constant to inhibitor concentration. The essentials: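 Autoactivated recombinant SmAE added to six inhibitor concentrations (0–1 µM final) in 0.1 M citrate phosphate, 2 mM DTT, pH 6.8 with 20 µM Cbz-Ala-Ala-Asn-AMC; progress followed every 2 s for 30 min at 25 °C (ex 355, em 460 nm); kobs/[I] by nonlinear regression, corrected for substrate by factor 1.33.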

Calls of active or inactive are those of the source.

Regarding `CCOC(=O)/C=C/C(=O)N(CC(N)=O)NC(=O)[C@H](C)NC(=O)[C@H](C)NC(=O)OCc1ccccc1`, the IC50 in series [1] and in series [2] was 4.5 nM each time. Besides, the result (on Caspase-3 (Homo sapiens); in series [3]) was inactive. Besides, the half-life in series [4] came out at 0.317 h.
Consider `C[C@H](NC(=O)OCc1ccccc1)C(=O)N[C@@H](C)C(=O)NN(CC(N)=O)C(=O)/C=C/C(=O)N(C)Cc1cccc2ccccc12`, for which the IC50 in series [1] was less than 1 nM; in series [2], 5.5 nM. Also, the Ratio with Schistosoma mansoni came to 16900 M⁻¹ s⁻¹. The result (on Caspase-3 (Homo sapiens); in series [3]) was inactive.
For the compound `C[C@H](NC(=O)OCc1ccccc1)C(=O)N[C@@H](C)C(=O)NN(CC(N)=O)C(=O)/C=C/C(=O)N(Cc1ccccc1)Cc1ccccc1`, the IC50 in series [1] turned out to be 10 nM; in series [2] it was 450 nM. Moreover, the figures for the Ratio (in the series on Schistosoma mansoni; in series [3]) were 5800 M⁻¹ s⁻¹ and less than 1 M⁻¹ s⁻¹, respectively. In addition, on Caspase-3 (Homo sapiens), the result was inactive.
On to `C[C@H](NC(=O)OCc1ccccc1)C(=O)N[C@@H](C)C(=O)NN(CC(N)=O)C(=O)/C=C/C(=O)N(C)Cc1ccccc1`, for which the IC50 is 0.55 nM in series [1] and less than 1 nM in series [2]. Also, the result (on Caspase-3 (Homo sapiens); in series [3]) was inactive. Moreover, the half-life in series [4] was 6.27 h.

What is called IC50 is the concentration needed to halve the response being measured. High values mean weaker potency, low ones greater potency. One may read the half-life as the time needed for the level to fall by half in the phase considered.

The values are drawn from ChEMBL document CHEMBL1150273, “Aza-peptidyl Michael acceptors. A new class of potent and selective inhibitors of asparaginyl endopeptidases (legumains) from evolutionarily diverse pathogens” (J Med Chem, 2008).
